Converted amounts (≈) assume the structure as drawn.
Columns and labels:
[1] = tested on: Mycobacterium tuberculosis; assay: Antitubercular activity against Mycobacterium tuberculosis H37Rv in aerobic condition after 7 days by microplate alamar blue assay; type: functional; conditions: 168 h
In short: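 M. tuberculosis H37Rv, replicating culture; 8-day microplate assay with Alamar blue added on day 7 to read growth. […] Mean of at least two independent determinations ± SD.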

[2] = tested on: Mycobacterium tuberculosis; assay: Antitubercular activity against Mycobacterium tuberculosis H37Rv in anaerobic condition after 7 days by low oxygen recovery assay; type: functional; conditions: 168 h
Vero = assay: Cytotoxicity against african green monkey Vero cells after 72 hrs by MTS assay; type: cell-based; conditions: Chlorocebus sabaeus
In short: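 VERO cells (CCL-81), 72 h exposure, tetrazolium dye read-out.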

Compound | MIC [1] [µM] | MIC [2] [µM] | IC50 (Vero) [µM]
O=[N+]([O-])c1cn2c(n1)OC[C@@H](OCc1ccccc1-c1ccccc1)C2 | 0.64 (≈ 0.225 µg/mL) | 2.5 (≈ 0.878 µg/mL) | > 125
O=[N+]([O-])c1cn2c(n1)OC[C@@H](OCc1ccc(-c3ccccc3O)cc1)C2 | 0.12 (≈ 0.0441 µg/mL) | 4.6 (≈ 1.69 µg/mL) | > 125
O=[N+]([O-])c1cn2c(n1)OC[C@@H](OCc1cccc(-c3ccc(OC(F)F)cc3)c1)C2 | 0.06 (≈ 0.025 µg/mL) | 2.8 (≈ 1.17 µg/mL) | > 125
O=[N+]([O-])c1cn2c(n1)OC[C@@H](OCc1ccc(-c3ccc(-c4ccccc4)cc3)cc1)C2 | 0.09 (≈ 0.0385 µg/mL) | > 32 | > 125
COc1ccccc1-c1ccc(CO[C@@H]2COc3nc([N+](=O)[O-])cn3C2)cc1 | 0.065 (≈ 0.0248 µg/mL) | 1.4 (≈ 0.534 µg/mL) | > 125
COc1cccc(Cl)c1-c1ccc(CO[C@@H]2COc3nc([N+](=O)[O-])cn3C2)cc1 | 0.055 (≈ 0.0229 µg/mL) | 0.74 (≈ 0.308 µg/mL) | > 125
O=[N+]([O-])c1cccc(-c2ccc(CO[C@@H]3COc4nc([N+](=O)[O-])cn4C3)cc2)c1 | 0.13 (≈ 0.0515 µg/mL) | 0.76 (≈ 0.301 µg/mL) | > 125
O=[N+]([O-])c1cn2c(n1)OC[C@@H](OCc1ccccc1-c1cccc(OC(F)(F)F)c1)C2 | 1.9 (≈ 0.827 µg/mL) | 6.3 (≈ 2.74 µg/mL) | > 125
O=[N+]([O-])c1cn2c(n1)OC[C@@H](OCc1ccc(-c3ccccc3F)cc1)C2 | 0.19 (≈ 0.0702 µg/mL) | 0.67 (≈ 0.247 µg/mL) | > 125
O=[N+]([O-])c1cn2c(n1)OC[C@@H](OCc1cccc(-c3ccc4ccccc4c3)c1)C2 | 0.12 (≈ 0.0482 µg/mL) | 3.2 (≈ 1.28 µg/mL) | > 125
N#Cc1cccc(-c2ccc(CO[C@@H]3COc4nc([N+](=O)[O-])cn4C3)cc2)c1 | 0.12 (≈ 0.0452 µg/mL) | 1.3 (≈ 0.489 µg/mL) | > 125
O=[N+]([O-])c1cn2c(n1)OC[C@@H](OCc1ccc(-c3ccccc3OC(F)(F)F)cc1)C2 | 0.035 (≈ 0.0152 µg/mL) | 0.97 (≈ 0.422 µg/mL) | > 125
O=[N+]([O-])c1cn2c(n1)OC[C@@H](OCc1ccc(-c3ccc(OC(F)(F)F)c([N+](=O)[O-])c3)cc1)C2 | 0.045 (≈ 0.0216 µg/mL) | 1.6 (≈ 0.769 µg/mL) | > 125
O=[N+]([O-])c1cn2c(n1)OC[C@@H](OCc1cccc(-c3cccc(OCCCN4CCOCC4)c3)c1)C2 | 1.4 (≈ 0.692 µg/mL) | 11 (≈ 5.44 µg/mL) | > 125
O=[N+]([O-])c1cn2c(n1)OC[C@@H](OCc1ccc(-c3cccc(F)c3)cc1)C2 | 0.045 (≈ 0.0166 µg/mL) | 2.2 (≈ 0.813 µg/mL) | > 125
O=[N+]([O-])c1cn2c(n1)OC[C@@H](OCc1ccccc1-c1ccc3ccccc3c1)C2 | 1.6 (≈ 0.642 µg/mL) | 3.1 (≈ 1.24 µg/mL) | > 125
NC(=O)c1cccc(-c2ccc(CO[C@@H]3COc4nc([N+](=O)[O-])cn4C3)cc2)c1 | 2.8 (≈ 1.1 µg/mL) | 6.7 (≈ 2.64 µg/mL) | > 125
O=[N+]([O-])c1cn2c(n1)OC[C@@H](OCc1ccc(-c3ccccc3Oc3ccccc3)cc1)C2 | 0.06 (≈ 0.0266 µg/mL) | 1.8 (≈ 0.798 µg/mL) | > 125
O=[N+]([O-])c1cn2c(n1)OC[C@@H](OCc1cccc(-c3ccc(OC(F)(F)F)cc3)c1)C2 | 0.11 (≈ 0.0479 µg/mL) | 2.2 (≈ 0.958 µg/mL) | > 125
N#Cc1cccc(-c2cccc(CO[C@@H]3COc4nc([N+](=O)[O-])cn4C3)c2)c1 | 0.17 (≈ 0.064 µg/mL) | 3.7 (≈ 1.39 µg/mL) | > 125
CSc1ccc(-c2cccc(CO[C@@H]3COc4nc([N+](=O)[O-])cn4C3)c2)cc1 | 0.095 (≈ 0.0378 µg/mL) | 0.93 (≈ 0.37 µg/mL) | > 125
O=[N+]([O-])c1cn2c(n1)OC[C@@H](OCc1ccc(-c3ccc(OCCO)cc3)cc1)C2 | 0.55 (≈ 0.226 µg/mL) | 3.3 (≈ 1.36 µg/mL) | > 125
